Bioassay records: PubChem, several laboratories
Sampled rows, rich in hits. Any-hit rate of the full collection: about 1.7%.
CSN deneddyl inh = blocks human CSN-mediated cullin deneddylation | 360,000 compounds, 0.38% hits | Purified CSN, SCF-Nedd8-OG deneddylation, fluorescence polarization | Q92905 | inhibition, % at 12.5 µM;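 active = pattern-corrected inhibition above about 35%, with an unprinted fluorescence ratio check between 0.5 and 1.5, limit read from the data, passing the limit was not always enough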;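 note: 0% = enzyme with substrate and 100% = substrate without enzyme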
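assay system = purified human Csn5 enzyme expressed in HEK293T cells | amount = 0.24 nM enzyme | buffer or medium = Tris/NaCl/DTT buffer, pH 7.5 | reagent = 10 nM SCFSkp2-Nedd8OG | compound = one concentration, 12.5 µM, 0.25% DMSO | times = 90 min reaction at room temperature | signal = FP | read-out basis = % inhibition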
IDE cell inh = inhibits human insulin-degrading enzyme in HEK cells; inhibition, % at 5.59 µM; 320,000 compounds, 0.41% hits; FAbetaB cleavage, fluorescence polarization;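 active = percent inhibition above the average of all tested compounds plus 3 SD, set per screening campaign, cut at about 16% in these data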;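 note: IDE supplied by intact live HEK cells; FP after avidin binding of uncleaved biotin substrate so inhibition keeps polarization high; 0% = DMSO wells and 100% = 60 µM reference IDE inhibitor Ii1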
TPT1 inh = C. albicans TPT1 enzyme inhibition | 300,000 compounds, 0.81% hits | recombinant caTPT1, FP RNA substrate dephosphorylation | inhibition, % at 5 µM;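 active = inhibition above the mean of all tested compounds plus 3 SD, set per screening campaign, cut at about 24% in these data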;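 note: plate controls were DMSO alone for no effect and ferristatin control at 100 nM for full effect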
IDE cell activ = IDE (human) activation, cell-based | 340,000 compounds, 0.073% hits | HEK cells, FAbeta-B cleavage, fluorescence polarization; 0% vehicle, 100% cell-free pure enzyme wells | P14735 | activation, % at 5.96 µM | AID 493087;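 active = activation above the mean of all tested compounds plus 3 SD, set per screening campaign, cut at about 17% in these data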
Rpn11 inh = Rpn11 (human) deubiquitinase inhibition. 360,000 compounds, 0.59% hits. human 26S proteasome, Ub4-pepOG fluorescence polarization; 20S core pre-blocked with epoxomicin. O00487. inhibition, % at 20 µM;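 active = inhibition at 20 µM, scaled to each plate's controls, above about 33%, limit read from the data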
HNF4A DNA FP = change in binding of human HNF4 alpha to DNA. P41235. HNF4a-FITC DNA binding, fluorescence polarization, 1 h. activity change, % at 10 µM. 360,000 compounds, 0.3% hits. AID 1224865; in the data active = activity change above about 30%, passing the limit was not always enough
TPT1 inh confirm = TPT1 (C. albicans) inhibition, confirmation | AID 2149 | 2,400 compounds, 74% hits | inhibition, % at 5 µM | recombinant caTPT1, fluorescence polarization, RNase T1 coupled | shares compounds with TPT1 inh;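 active = inhibition above the primary screen limit, the mean inhibition of all tested compounds plus 3 SD, cut at about 25% in these data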
RNase T1 inh = RNase T1 inhibition in TPT1 counter-screen. 2,400 compounds, 83% hits. shares compounds with TPT1 inh. inhibition, % at 5 µM. RNase T1 cleavage, fluorescence polarization, 1536-well;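 active = inhibition above the solvent-only control well mean plus 3 SD, limit set per screening run, cut at about 23% in these data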;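 note: plate controls were DMSO wells with enzyme for no effect and wells without RNase T1 for full effect; inhibitors block cleavage so intact labeled substrate keeps polarization high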
IDE cell inh cf = cellular human IDE inhibition, confirmation; shares compounds with IDE cell inh; HEK cells, FAbetaB cleavage, fluorescence polarization; inhibition, % at 5.59 µM; 1,200 compounds, 51% hits; AID 435028;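 active = mean inhibition across triplicate wells above the cutoff set by the earlier primary insulin-degrading enzyme screen, cut at about 16% in these data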;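 note: 0% = DMSO wells and 100% = 60 µM reference IDE inhibitor Ii1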
HEK cytotox = kills HEK cells in IDE inhibitor counter-screen | inhibition, % at 5.59 µM | 1,200 compounds, 28% hits | HEK293 cytotoxicity, ATP luminescence | shares compounds with IDE cell inh; in the data active = inhibition above about 22%;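 note: 0% = vehicle wells and 100% = reference cytotoxic drug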
Rpn11 inh conf = Rpn11 inhibition confirmation, single concentration; shares compounds with Rpn11 inh; purified human 26S proteasome, Ub4-pepOG fluorescence polarization; proteasome pretreated with epoxomicin; inhibition, % at 20 µM; 1,900 compounds, 29% hits
MMP-2 inh = MMP-2 (human) inhibition counter-screen | shares compounds with Rpn11 inh | 1,900 compounds, 4% hits | inhibition, % at 20 µM | recombinant MMP-2, FRET peptide cleavage fluorescence | AID 602330;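 note: human MMP-2 activated beforehand with APMA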
Thrombin FP = blocks bovine thrombin, flagging nonselective RPN11 hits. inhibition, % at 20 µM. 1,900 compounds, 13% hits. shares compounds with Rpn11 inh. bovine thrombin cleavage of Ub4-pepOG, fluorescence polarization;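 active = mean inhibition at least 40% at 20 µM, or signal 3 deviations below plate average, so some actives read negative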;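 note: plate controls were thrombin with DMSO for no effect and buffer wells lacking thrombin for full effect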
* hit, by the source's call; · = no result given; + = active, no number. Cut-off read from the data, not from the text of the source, unless noted: active = inhibition above about 40%; inactive = the rest.

SMILES	CSN deneddyl inh	IDE cell inh	TPT1 inh	IDE cell activ	Rpn11 inh	HNF4A DNA FP	TPT1 inh confirm	RNase T1 inh	Rpn11 inh conf	MMP-2 inh	Thrombin FP	others
CC(=Nc1cccc(C)c1)c1sc2ccccc2c1O	9	16*	42*	-26	29	16	68*	80*	·	·	·	IDE cell inh cf=29*;HEK cytotox=8
CCOC(=O)c1ccc(/C=C2/C=C(c3ccccc3)N(c3ccc(Cl)c(C(=O)O)c3)C2=O)cc1	29	17*	62*	-7	68*	-12	74*	80*	156*	-47	152*	IDE cell inh cf=44*;HEK cytotox=84*
CC(=O)Nc1sc(NC(=O)c2ccccc2)nc1-c1cccs1	-2	10	-3	-7	-3	-1	·	·	·	·	·
Cc1ccc(OCCC(=O)OCC(=O)c2c(N)n(C)c(=O)n(C)c2=O)cc1	7	1	3	-1	3	-3	·	·	·	·	·
CCNC(=O)C1(C)CCN(C(=O)c2ccc(C#N)cc2)C1 (stereo not given)	3	·	·	·	0	-2	·	·	·	·	·
O=c1[nH][nH]c2c1[C@H](c1ccc(Cl)cc1)O[C@H](C1CCCCC1)C2	1	·	·	·	·	-4	·	·	·	·	·
CCCCn1c(O)c(/C=C/C=C/C=Nc2ccccc2)sc1=S	24	-7	44*	-4	81*	51*	20	28*	35	19	37
Cc1cccc2[nH]c3c(N4CCC5(CC4)OCCO5)ncnc3c12	4	3	0	-5	-4	5	·	·	·	·	·
CCCCCCN1C=CC=C/C1=C/C=C(C#N)C#N	13	29*	62*	-39	46*	22	80*	89*	37	15	52*	IDE cell inh cf=36*;HEK cytotox=8
CCC(CO)[n+]1c(C)cc(/C=C2\Sc3ccccc3N2Cc2ccccc2)cc1C (stereo not given)	11	43*	127*	-37	·	13	131*	134*	·	·	·	IDE cell inh cf=54*;HEK cytotox=100*
O=[N+]([O-])c1ccc(N/N=C/c2ccc[nH]2)cc1	16	4	64*	3	67*	34	65*	76*	51*	30	34
CCCCCCN1C[C@@H](O)[C@H](n2cc(COC(=O)c3ccccc3)nn2)C[C@@H]1c1ccc(OC)cc1	-1	·	·	·	7	0	·	·	·	·	·
CCCCCCCCCc1conc1C(=O)/C=C/c1ccco1	5	·	·	·	·	-2	·	·	·	·	·
c1ccc(OCCNc2ccn3nc(-c4ccc(OCCN5CCOCC5)cc4)cc3n2)cc1	0	·	·	·	2	3	·	·	·	·	·
Cc1c(O)ccc(/C(Cc2ccc3ccccc3n2)=N\N)c1O	13	-10	29*	4	48*	12	36*	47*	-4	-5	-16
COC(=O)[C@@]12C[C@@H](CC(=O)N3CCN(C(=O)C4CC4)CC3)C(=O)N(Cc3cccc4ccccc34)C1=CCC(C)(C)C2	-1	·	·	·	·	1	·	·	·	·	·
CCOC1=C/C(=C/c2c(N)n3nc(S(=O)(=O)CC)sc3nc2=O)C=CC1=O	33	22*	28*	-114	74*	22	56*	59*	65*	-8	46*	IDE cell inh cf=112*;HEK cytotox=6
COc1ccccc1/C=C/C=C1\Oc2c(ccc(O)c2CN(C)C)C1=O	60	10	32*	-17	·	58	33*	45*	·	·	·
COc1cc(/C=C2\SC(N)=NC2=O)cc(Br)c1O	47*	55*	59*	-41	·	38*	69*	78*	·	·	·	IDE cell inh cf=70*;HEK cytotox=6
COc1cc(/C=C/c2nc3ccccc3c(=O)[nH]2)cc(Br)c1O	38*	44*	50*	-157	109*	35	79*	78*	43*	-23	19	IDE cell inh cf=143*;HEK cytotox=13
O=c1c2ccccc2sn1-c1ccccc1F	-3	·	·	·	-2	2	·	·	·	·	·
COc1cc(/C=C(/C#N)C(=O)NC(C)c2ccccc2)cc(OC)c1O (stereo not given)	18	75*	66*	-53	71*	3	107*	108*	22	-12	8	IDE cell inh cf=79*;HEK cytotox=10
CCN(CC)c1ncnc2c1ncn2[C@H]1CN(Cc2cccnc2)C[C@@H](CO)O1	-3	·	·	·	-3	5	·	·	·	·	·
CCOC(=O)c1c(NC(=O)c2ccco2)n(C2CCCCC2)c2nc3ccccc3nc12	10	1	31*	-4	45*	16	28*	39*	28	10	21
Cc1sc2nc(CSCC(=O)Nc3ccccc3C#N)[nH]c(=O)c2c1C	4	2	37*	2	49*	14	47*	61*	46*	-12	30
CCN(CC)c1ccc(/C=C2/C(=O)ON=C2C)cc1	29	12	117*	-24	·	9	132*	134*	·	·	·
Cc1ccn2c(=O)c(NC(=O)c3ccc4c(c3)OCO4)c(C)nc2c1	3	·	·	·	-4	0	·	·	·	·	·
COc1ccc(N=Cc2sc(O)c3ccccc23)cc1	82	61*	147*	-66	·	80	120*	116*	·	·	·	IDE cell inh cf=90*;HEK cytotox=10
OC(CN1CCOCC1)Cn1cnc2ccccc21 (stereo not given)	2	2	3	1	2	3	·	·	·	·	·
CCN(CCO)c1ccc(N=Nc2cc(C)[nH]n2)cc1	17	-1	25*	0	70*	47*	34*	42*	42*	-13	36
